ChEMBL document CHEMBL1125686, “(Benzoylphenyl)piperidines: a new class of immunomodulators” (1991)

What was measured:
Type in all cases: functional
Mus musculus [1] = assay: Proliferation induced by the mitogen alone-Concanavalin A (control blastogenesis), in mice cells dosed at 5 ug/mL; set-up: unit not given here
Outline: (§1)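 Splenocytes from female DBA/2 mice, 6–9 weeks old; red cells lysed with cold 0.17 M NH₄Cl. Cells plated at 5 × 10⁶ cells/mL in RPMI 1640 with 5% FCS, with compound (5–80 μg/mL range) and Con A, PWM or PHA at a batch-optimized concentration. Cultured 72 h at 37 °C, 5% CO₂, with [³H]thymidine for the final 24 h, read by scintillation. Triplicate wells; mean ± SD of three cultures.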

Mus musculus [2] = organism: Mus musculus; assay: Maximal proliferation induced in the presence of the mitogen-PWM ( stimulated blastogenesis) in Mice cells at a dose of 10 ug/mL; set-up: unit not given here; outline: as §1
Mus musculus [3] = assay: Maximal proliferation induced in the presence of the mitogen-Concanavalin A (stimulated blastogenesis) in mice cells dosed at 5 ug/mL; set-up: unit not given here; outline: as §1
Mus musculus [4] = organism: Mus musculus; assay: Proliferation induced by the mitogen alone-PWM (control blastogenesis), in Mice cells at a dose of 10 ug/mL; set-up: unit not given here; outline: as §1
Mus musculus [5] = organism: Mus musculus; assay: Maximal proliferation induced in the presence of the mitogen-PHA ( stimulated blastogenesis) in Mice cells at a dose of 5 ug/mL; set-up: unit not given here; outline: as §1
Mus musculus [6] = organism: Mus musculus; assay: Proliferation induced by the mitogen alone-PHA (control blastogenesis), in Mice cells at a dose of 5 ug/mL; set-up: unit not given here; outline: as §1
Mus musculus [7] = organism: Mus musculus; assay: Maximal proliferation induced in the presence of the mitogen-PWM ( stimulated blastogenesis) in Mice cells at a dose of 80 ug/mL; set-up: unit not given here; outline: as §1
Mus musculus [8] = organism: Mus musculus; assay: Proliferation induced by the mitogen alone-PWM (control blastogenesis), in Mice cells at a dose of 80 ug/mL; set-up: unit not given here
Outline: (§2)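 Splenocytes from female DBA/2 mice aged 6–9 weeks, red cells lysed with cold 0.17 M NH4Cl, cultured at 5 × 10⁶ cells/mL in RPMI 1640 with 5% FCS. Pokeweed mitogen added at a batch-adjusted optimal level, 72 h at 37 °C, 5% CO2. [³H]thymidine pulse for the final 24 h, then scintillation counting. Triplicates; mean ± SD of three cultures.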

Mus musculus [9] = assay: […] induction of Thyl+ antigen expression on murine bone marrow cells at the concentration of 2.6 uM(Fraction A).(treated)
Outline: (§3)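 Bone marrow from female C57 BL/6 mice, 5–8 weeks old, separated on a discontinuous BSA gradient. Fraction A (lowest density) and fraction B (next lowest) resuspended at 10⁶ cells/mL in HBSS with 5% BSA. Cells incubated 24 h with one compound concentration, then stained directly with FITC anti-Thy1 and counted by epifluorescence microscopy. % Thy1⁺ cells recorded for treated and control cultures.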

Mus musculus [10] = assay: […] induction of Thyl+ antigen expression on murine bone marrow cells at the concentration of 2.6 uM(Fraction B).(Control group); outline: as §3
Mus musculus [11] = assay: […] induction of Thyl+ antigen expression on murine bone marrow cells at the concentration of 2.6 uM(Fraction A).(Control group); outline: as §3
Mus musculus [12] = assay: […] induction of Thyl+ antigen expression on murine bone marrow cells at the concentration of 2.6 uM(Fraction B).(treated); outline: as §3
Mus musculus [13] = organism: Mus musculus; assay: Maximal proliferation induced by the test compound in the presence of the mitogen-PWM ( stimulated blastogenesis) in Mice cells at a dose of 20 ug/mL; outline: as §1
Mus musculus [14] = organism: Mus musculus; assay: Proliferation induced by the mitogen alone-PWM (control blastogenesis), in Mice cells at a dose of 20 ug/mL; outline: as §1
Mus musculus [15] = organism: Mus musculus; assay: Proliferation induced by the mitogen alone-PHA (control blastogenesis), in Mice cells at a dose of 7.5 ug/mL; outline: as §1
Mus musculus [16] = organism: Mus musculus; assay: Maximal proliferation induced by the test compound in the presence of the mitogen-PHA ( stimulated blastogenesis) in Mice cells at a dose of 7.5 ug/mL; outline: as §1
Mus musculus [17] = organism: Mus musculus; assay: Maximal proliferation induced in the presence of the mitogen-PWM ( stimulated blastogenesis) in Mice cells at a dose of 40 ug/mL; set-up: unit not given here; outline: as §1
Mus musculus [18] = organism: Mus musculus; assay: Proliferation induced by the mitogen alone-PWM (control blastogenesis), in Mice cells at a dose of 40 ug/mL; set-up: unit not given here; outline: as §2
Mus musculus [19] = assay: […] induction of Thyl+ antigen expression on murine bone marrow cells (Fraction A).(Control group); outline: as §3
Mus musculus [20] = assay: […] induction of Thyl+ antigen expression on murine bone marrow cells (Fraction B).(Treated); outline: as §3
Mus musculus [21] = assay: […] induction of Thyl+ antigen expression on murine bone marrow cells (Fraction A).(Treated); outline: as §3
Mus musculus [22] = assay: […] induction of Thyl+ antigen expression on murine bone marrow cells (Fraction B).(Control group); outline: as §3

Compound | Proliferative response (Mus musculus [1]) | Proliferative response (Mus musculus [2]) | Proliferative response (Mus musculus [3]) | Proliferative response (Mus musculus [4]) | Proliferative response (Mus musculus [5]) | Proliferative response (Mus musculus [6]) | further results
COc1ccc(C(=O)c2cc(N)ccc2N2CCC(C)CC2)cc1 | 322.1 | 121.8 | 363.6 | 103.3 | 54.3 | 36.3 | 
COc1ccc(C(=O)c2cc(N)ccc2N2CCC(C)CC2)cc1OC | 137.4 |  | 158.4 |  |  |  | Proliferative response (Mus musculus [7]): 48.8; Proliferative response (Mus musculus [8]): 44.9
CC1CCCN(c2ccc(N)cc2C(=O)c2ccc(Cl)cc2)C1 (stereo unspecified) | 124.4 |  | 141.6 |  |  |  | Proliferative response (Mus musculus [7]): 45; Differentiation (Mus musculus [9]): 6.7%; Differentiation (Mus musculus [10]): 3.8%; Proliferative response (Mus musculus [8]): 41.3; Differentiation (Mus musculus [11]): 5%; Differentiation (Mus musculus [12]): 5%
Nc1ccc(N2CCC(O)CC2)c(C(=O)c2ccc(Cl)cc2)c1 | 374.8 | 88.7 | 281.1 | 107.9 | 52.6 | 45 | 
CCC1CCN(c2ccc(N)cc2C(=O)c2ccc(Cl)cc2)CC1 | 319.5 | 114.6 | 348 | 88.7 | 37.4 | 30.4 | 
Cc1cc(C(=O)c2cc(N)ccc2N2CCC(C)CC2)cc(C)c1C | 152.6 |  | 206 |  |  |  | Proliferative response (Mus musculus [13]): 77.1; Proliferative response (Mus musculus [14]): 84.5
CC1CCN(c2ccc(Cl)cc2C(=O)c2ccc(Cl)cc2)CC1 | 55.6 |  | 68.7 |  |  |  | Proliferative response (Mus musculus [15]): 14.6; Proliferative response (Mus musculus [16]): 8.2
CNc1ccc(N2CCC(C)CC2)c(C(=O)c2ccc(Cl)cc2)c1 | 18.2 | 19.5 | 21.3 | 20.3 |  |  | 
CC1CCN(c2ccccc2C(=O)c2ccc(Cl)cc2)CC1 | 92.7 |  | 62.7 |  |  |  | Proliferative response (Mus musculus [15]): 17.4; Proliferative response (Mus musculus [16]): 15.5
Cc1cccc(C(=O)c2cc(N)ccc2N2CCC(C)CC2)c1 | 389.9 | 135.9 | 414.1 | 98.8 | 62.4 | 47.9 | 
CC1CCN(c2ccc(N)cc2C(=O)c2ccc(Cl)c(Cl)c2)CC1 | 136.6 |  | 151.5 |  |  |  | Proliferative response (Mus musculus [7]): 64.4; Proliferative response (Mus musculus [8]): 48.4
Cc1ccc(C(=O)c2cc(N)ccc2N2CCC(C)CC2)cc1 | 179.7 |  | 283.2 |  |  |  | Proliferative response (Mus musculus [17]): 48.9; Proliferative response (Mus musculus [18]): 53.8
Nc1ccc(N2CCCCC2)c(C(=O)c2ccc(Cl)cc2)c1 | 24.6 | 44.8 | 21.3 | 47.7 |  |  | 
CC1CCN(c2ccc(N)cc2C(=O)c2ccccc2)CC1 | 188.1 |  | 167 |  |  |  | Proliferative response (Mus musculus [17]): 55.7; Proliferative response (Mus musculus [18]): 48.9
CC1CCN(c2ccc(N)cc2C(=O)c2ccc(F)cc2)CC1 | 268.2 |  | 165.6 |  |  |  | Proliferative response (Mus musculus [7]): 69.9; Proliferative response (Mus musculus [8]): 72.2
Nc1ccc(N2CCC(Cc3ccccc3)CC2)c(C(=O)c2ccc(Cl)cc2)c1 | 328 | 79.5 | 308 | 108.2 | 35.1 | 27.4 | 
CC(C)(C)C1CCN(c2ccc(N)cc2C(=O)c2ccc(Cl)cc2)CC1 | 30.5 | 137.5 | 31.9 | 114.8 | 55 | 59.1 | 
Cc1ccc(C(=O)c2cc(N)ccc2N2CCC(C)CC2)c(C)c1 | 279.6 |  | 250 |  |  |  | Proliferative response (Mus musculus [7]): 61.5; Proliferative response (Mus musculus [8]): 68.8
CC1CCN(c2ccc(N)cc2C(=O)c2ccc(Br)cc2)CC1 | 118.7 |  | 123.4 |  | 11.1 | 7 | Proliferative response (Mus musculus [17]): 56.4; Proliferative response (Mus musculus [18]): 40.5
CC1CCN(c2ccc(N)cc2C(=O)c2ccccc2Cl)CC1 | 150 |  | 165.5 |  |  |  | Proliferative response (Mus musculus [13]): 85.8; Proliferative response (Mus musculus [14]): 80
CC1CCN(c2ccc([N+](=O)[O-])cc2C(=O)c2ccc(Cl)cc2)CC1 | 160.9 |  | 93.7 |  |  |  | Proliferative response (Mus musculus [17]): 42.7; Proliferative response (Mus musculus [18]): 59.9
CC1CCN(c2ccccc2C(=O)c2ccccc2)CC1 | 13.6 | 24.7 | 9 | 15.1 |  |  | 
CC1CCN(c2ccc(N)cc2C(=O)c2cccc(C(F)(F)F)c2)CC1 | 332 | 79.9 | 297.7 | 79 | 36 | 34.3 | 
CC1CCN(c2ccc(N)cc2C(=O)c2ccc(Cl)cc2Cl)CC1 | 280 | 115.9 | 246.2 | 105.5 | 46.4 | 46.7 | 
CC1CCN(c2ccc(N)cc2C(=O)c2cccc(Cl)c2)CC1 | 316 | 105 | 343.8 | 102.8 | 40.9 | 40.2 | 
CC1CCCN(c2ccc(N(C)C)cc2C(=O)c2ccc(Cl)cc2)C1 (stereo unspecified) | 17.6 | 18.6 | 14.9 | 21.4 |  |  | 
COc1ccc(C(=O)c2ccccc2N2CCC(C)CC2)cc1 | 127.5 | 15.5 | 165 | 20.8 |  |  | 
H-CSDAAVDVSSEITVKDLKEKKEVVEEAE-OH [THYMOSIN] |  |  |  |  |  |  | Differentiation (Mus musculus [19]): 10.8%; Differentiation (Mus musculus [20]): 9.4%; Differentiation (Mus musculus [21]): 21.9%; Differentiation (Mus musculus [22]): 6.3%
